In brackets after ≈: the same amount, converted by molar mass. Activity calls are given as the source filed them.
What was measured:
Streptococcus pyogenes = assay: Antibacterial activity against Streptococcus pyogenes ATCC BAA-595 by CLSI M07-A8 method; type: functional
Procedure, shortened: (§1)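 Broth microdilution MIC run per CLSI M07-A8 (2009).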

Streptococcus pneumoniae = assay: Antibacterial activity against Streptococcus pneumoniae by CLSI M07-A8 method; type: functional, organism-based; procedure, shortened: as §1
Staphylococcus aureus [1] = assay: Antibacterial activity against GE2270-A-resistant Staphylococcus aureus harboring tufA G258D mutant gene by CLSI M07-A8 method; type: functional
Enterococcus faecium = assay: Antibacterial activity against Enterococcus faecium 7130724 by CLSI M07-A8 method; type: functional; procedure, shortened: as §1
Staphylococcus aureus [2] = assay: Antibacterial activity against methicillin-resistant Staphylococcus aureus isolate A4.018 by CLSI M07-A8 method; type: functional
Enterococcus faecalis = assay: Antibacterial activity against Enterococcus faecalis ATCC 29212 by CLSI M07-A8 method; type: functional; procedure, shortened: as §1

Row | SMILES | MIC (Streptococcus pyogenes) | Activity (Streptococcus pneumoniae) | Activity (Staphylococcus aureus [1]) | MIC (Enterococcus faecium) | MIC (Staphylococcus aureus [2]) | MIC (Enterococcus faecalis) | MIC (Staphylococcus aureus [1])
1 | CNC(=O)C[C@@H]1NC(=O)c2csc(n2)-c2ccc(-c3nc(NC(=O)OCCCN)cs3)nc2-c2csc(n2)-c2csc(n2)[C@H]([C@@H](O)c2ccccc2)NC(=O)CNC(=O)c2nc(sc2COC)[C@H](C(C)C)NC(=O)c2nc1sc2C | 16 µg/mL (≈ 13.4 µM) | Active | inactive | 1 µg/mL (≈ 0.835 µM) | 1 µg/mL (≈ 0.835 µM) | 1 µg/mL (≈ 0.835 µM) | –
2 | CNC(=O)C[C@@H]1NC(=O)c2csc(n2)-c2ccc(-c3nc(NC(=O)/C=C\C(=O)O)cs3)nc2-c2csc(n2)-c2csc(n2)[C@H]([C@@H](O)c2ccccc2)NC(=O)CNC(=O)c2nc(sc2COC)[C@H](C(C)C)NC(=O)c2nc1sc2C | 16 µg/mL (≈ 13.4 µM) | Active | inactive | 2 µg/mL (≈ 1.67 µM) | 1 µg/mL (≈ 0.837 µM) | 1 µg/mL (≈ 0.837 µM) | –
3 | CNC(=O)C[C@@H]1NC(=O)c2csc(n2)-c2ccc(-c3nc(NC(=O)OCCN)cs3)nc2-c2csc(n2)-c2csc(n2)[C@H]([C@@H](O)c2ccccc2)NC(=O)CNC(=O)c2nc(sc2COC)[C@H](C(C)C)NC(=O)c2nc1sc2C | 16 µg/mL (≈ 13.5 µM) | Active | inactive | 1 µg/mL (≈ 0.845 µM) | 1 µg/mL (≈ 0.845 µM) | 1 µg/mL (≈ 0.845 µM) | –
4 | CNC(=O)C[C@@H]1NC(=O)c2csc(n2)-c2ccc(-c3nc(NC(=O)C(C)(C)CCCC(C)(C)C(=O)O)cs3)nc2-c2csc(n2)-c2csc(n2)[C@H]([C@@H](O)c2ccccc2)NC(=O)CNC(=O)c2nc(sc2COC)[C@H](C(C)C)NC(=O)c2nc1sc2C | > 32 µg/mL | Active | inactive | 1 µg/mL (≈ 0.772 µM) | 4 µg/mL (≈ 3.09 µM) | 1 µg/mL (≈ 0.772 µM) | –
5 | CNC(=O)C[C@@H]1NC(=O)c2csc(n2)-c2ccc(-c3nc(NC(=O)CCC(=O)O)cs3)nc2-c2csc(n2)-c2csc(n2)[C@H]([C@@H](O)c2ccccc2)NC(=O)CNC(=O)c2nc(sc2COC)[C@H](C(C)C)NC(=O)c2nc1sc2C | 4 µg/mL (≈ 3.34 µM) | Active | inactive | 0.5 µg/mL (≈ 0.418 µM) | 0.25 µg/mL (≈ 0.209 µM) | 0.25 µg/mL (≈ 0.209 µM) | –
6 | CNC(=O)C[C@@H]1NC(=O)c2csc(n2)-c2ccc(-c3nc(NC(=O)OCCC[C@H](N)C(=O)O)cs3)nc2-c2csc(n2)-c2csc(n2)[C@H]([C@@H](O)c2ccccc2)NC(=O)CNC(=O)c2nc(sc2COC)[C@H](C(C)C)NC(=O)c2nc1sc2C | 8 µg/mL (≈ 6.37 µM) | Active | inactive | 32 µg/mL (≈ 25.5 µM) | 8 µg/mL (≈ 6.37 µM) | 8 µg/mL (≈ 6.37 µM) | –
7 | CNC(=O)C[C@@H]1NC(=O)c2csc(n2)-c2ccc(-c3nc(NC(C)=O)cs3)nc2-c2csc(n2)-c2csc(n2)[C@H]([C@@H](O)c2ccccc2)NC(=O)CNC(=O)c2nc(sc2COC)[C@H](C(C)C)NC(=O)c2nc1sc2C | > 32 µg/mL | Active | – | 1 µg/mL (≈ 0.878 µM) | 2 µg/mL (≈ 1.76 µM) | 1 µg/mL (≈ 0.878 µM) | > 32 µg/mL
8 | CNC(=O)C[C@@H]1NC(=O)c2csc(n2)-c2ccc(-c3nc(NC(=O)OCC(C)(C)N)cs3)nc2-c2csc(n2)-c2csc(n2)[C@H]([C@@H](O)c2ccccc2)NC(=O)CNC(=O)c2nc(sc2COC)[C@H](C(C)C)NC(=O)c2nc1sc2C | 8 µg/mL (≈ 6.6 µM) | Active | inactive | 1 µg/mL (≈ 0.825 µM) | 2 µg/mL (≈ 1.65 µM) | 1 µg/mL (≈ 0.825 µM) | –
9 | CNC(=O)C[C@@H]1NC(=O)c2csc(n2)-c2ccc(-c3nc(NC(=O)CC[C@H](N)C(=O)O)cs3)nc2-c2csc(n2)-c2csc(n2)[C@H]([C@@H](O)c2ccccc2)NC(=O)CNC(=O)c2nc(sc2COC)[C@H](C(C)C)NC(=O)c2nc1sc2C | > 32 µg/mL | Active | inactive | > 32 µg/mL | > 32 µg/mL | > 32 µg/mL | –
10 | CNC(=O)C[C@@H]1NC(=O)c2csc(n2)-c2ccc(-c3nc(NC(=O)c4ccnc(C(=O)O)c4)cs3)nc2-c2csc(n2)-c2csc(n2)[C@H]([C@@H](O)c2ccccc2)NC(=O)CNC(=O)c2nc(sc2COC)[C@H](C(C)C)NC(=O)c2nc1sc2C | > 32 µg/mL | Active | – | 8 µg/mL (≈ 6.42 µM) | 8 µg/mL (≈ 6.42 µM) | 2 µg/mL (≈ 1.61 µM) | –
11 | CNC(=O)C[C@@H]1NC(=O)c2csc(n2)-c2ccc(-c3nc(NC(=O)OC4CC(C)(C)NC(C)(C)C4)cs3)nc2-c2csc(n2)-c2csc(n2)[C@H]([C@@H](O)c2ccccc2)NC(=O)CNC(=O)c2nc(sc2COC)[C@H](C(C)C)NC(=O)c2nc1sc2C | 8 µg/mL (≈ 6.25 µM) | Active | inactive | 0.5 µg/mL (≈ 0.391 µM) | 1 µg/mL (≈ 0.781 µM) | 1 µg/mL (≈ 0.781 µM) | –
12 | CNC(=O)C[C@@H]1NC(=O)c2csc(n2)-c2ccc(-c3nc(NC(=O)OCCCCCN)cs3)nc2-c2csc(n2)-c2csc(n2)[C@H]([C@@H](O)c2ccccc2)NC(=O)CNC(=O)c2nc(sc2COC)[C@H](C(C)C)NC(=O)c2nc1sc2C | 8 µg/mL (≈ 6.53 µM) | Active | inactive | 0.5 µg/mL (≈ 0.408 µM) | 1 µg/mL (≈ 0.816 µM) | 0.5 µg/mL (≈ 0.408 µM) | –
